Screening results from PubChem BioAssay.
IDH1 R132H inh: IDH1 R132H (human) inhibition. inhibition, % at 10 µM. IDH1 R132H reductase, diaphorase/resazurin fluorescence, 60 min. AID 624101. O75874. 0.18% of 70,000 active; in the data active = inhibition above about 34%; inconclusive = no clear call, values can overlap the other calls; inactive = below about 11%;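 note: 0% = DMSO and 100% = no enzyme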
GASC1 inh: blocks human GASC-1 (KDM4C) demethylase activity; GST-KDM4C 2-372, H3K9me3 peptide, LANCE TR-FRET; 0.15% of 96,000 active; Q9H3R0; inhibition, % at 12.5 µM;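 active = mean replicate inhibition above about 25%, with at least 55% of replicates also reaching it, limit read from the data, passing the limit was not always enough; inconclusive = only one of those two conditions met; inactive = neither condition met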
Target sequence (Q9H3R0 2-372 limits assumed): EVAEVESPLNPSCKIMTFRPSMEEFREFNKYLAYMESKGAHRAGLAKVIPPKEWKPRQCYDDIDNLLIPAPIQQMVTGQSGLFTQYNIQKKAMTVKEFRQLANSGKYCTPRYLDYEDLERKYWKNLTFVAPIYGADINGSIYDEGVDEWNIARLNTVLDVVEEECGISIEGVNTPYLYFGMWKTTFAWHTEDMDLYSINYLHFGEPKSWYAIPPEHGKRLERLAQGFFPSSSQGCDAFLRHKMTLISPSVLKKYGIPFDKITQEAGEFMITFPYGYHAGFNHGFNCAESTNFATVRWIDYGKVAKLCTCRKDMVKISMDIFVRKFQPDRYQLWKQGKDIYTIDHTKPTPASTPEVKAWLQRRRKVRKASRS
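reagent = H3K9me3 peptide substrate, Fe(II), 2-oxoglutarate | system = GST-tagged GASC-1 (JMJD2C) catalytic fragment, aa 2-372 | amount = enzyme final amount 10 nM | read-out = Fall in 671/618 emission ratio as inhibition | medium = HEPES buffer, pH 7.5, plus ascorbate | schedule = 30 min reaction, 60 min detection, RT | measured by = LANCE TR-FRET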
T cruzi growth-1: blocks T. cruzi growth in NIH3T3 culture; T. cruzi beta-gal in NIH3T3, GalScreen luminescence, 90 h; inhibition, % at 8.34 µM; 5.9% of 77,000 active;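 active = mean inhibition above about 93%, with at least 55% of replicates each passing it, limit read from the data, passing the limit was not always enough; inconclusive = only one of those two conditions holds; inactive = neither condition holds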
T cruzi growth-2: inhibitors of T. cruzi proliferation | shares compounds with T cruzi growth-1 | T. cruzi beta-gal in NIH3T3, GalScreen luminescence, 90 h | inhibition, % at 8.35 µM | 72% of 5,600 active;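 active = mean replicate inhibition above about 95% and at least 55% of replicates individually reaching it, limit read from the data; inconclusive = only one of the two criteria is met; inactive = neither criterion is met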
T cruzi growth-3: Trypanosoma cruzi proliferation inhibition; shares compounds with T cruzi growth-1; T. cruzi beta-gal in NIH3T3, GalScreen luminescence, 90 h; inhibition, % at 2.09 µM; 21% of 5,600 active;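 active = mean inhibition above about 95%, with at least 55% of replicates also reaching it, limit read from the data; inconclusive = meets just one of the two conditions; inactive = meets neither condition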;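 note: plate controls were neutral control median for no effect and positive control median for full effect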
NIH3T3 tox: kills mouse NIH/3T3 fibroblasts; 14% of 5,600 active; NIH/3T3 viability, CellTiter-Glo ATP luminescence, 90 h; shares compounds with T cruzi growth-1; cytotoxicity (signal decrease), % at 8.35 µM; AID 651742;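 active = mean signal decrease across replicates above about 35% based on untreated-well scatter, with enough replicates individually passing, limit read from the data; inconclusive = no rule stated though some were filed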;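 note: 0% = median of neutral control wells and 100% = median of positive control wells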
NIH3T3 tox 2: cytotoxicity in mouse NIH/3T3 fibroblasts; inhibition, % at 24.9 µM; shares compounds with T cruzi growth-1; NIH/3T3 viability, CellTiter-Glo ATP luminescence, 90 h; 56% of 5,600 active;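 active = mean loss of cell viability signal at or above a set limit, and enough replicates individually reaching it; inconclusive = meets only the mean limit or only the replicate share; inactive = meets neither condition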;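 note: 0% = median of neutral control wells and 100% = median of positive control wells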
The depositor's hits bear a star; u = inconclusive; x = no result shown; ! = not confirmed by another sample. This is one part of a sample in which hits are shown more often than they occur.

SMILES	IDH1 R132H inh	GASC1 inh	T cruzi growth-1	T cruzi growth-2	T cruzi growth-3	NIH3T3 tox	NIH3T3 tox 2
COc1ccc(NC(=O)c2oc3ccccc3c2NC(=O)Cc2coc3cc(C)cc(C)c23)cc1	0	x	x	x	x	x	x
C[C@H](CO)N1C[C@H](C)[C@@H](CN(C)CC2CCCCC2)Oc2c(NS(=O)(=O)c3cn(C)cn3)cccc2C1=O	x	13	103*	51	16	11	8
CCCNC(=O)N1CCC2(CC1)CN(C(=O)Nc1ccc(F)cc1)[C@H](CO)c1[nH]c3cc(OC)ccc3c12	x	-2	x	x	x	x	x
O=C(CSc1nc(-c2ccccc2)c(-c2ccccc2)[nH]1)Nc1ccccc1Cl	0	x	x	x	x	x	x
Cc1ccc(S(=O)(=O)NCCCO)cc1C(=O)O	0	x	x	x	x	x	x
CC(C)CC#Cc1cnc2c(c1)C(=O)N([C@H](C)CO)C[C@H](C)[C@H](CN(C)S(=O)(=O)c1cccs1)O2	1	-4	41	x	x	x	x
COc1ccc(OC)c(S(=O)(=O)N2CCC(C(=O)Nc3ccc(Oc4ccccc4)cc3)CC2)c1	-1	x	x	x	x	x	x
C[C@H]1CCCCO[C@H](CN(C)C(=O)Nc2ccc3c(c2)OCO3)[C@@H](C)CN([C@@H](C)CO)C(=O)c2cc(NS(=O)(=O)c3ccc(Cl)cc3)ccc2O1	-1	13	49	x	x	x	x
COc1ccc(NC(=O)N2CCCCN3[C@H](CO)[C@H](c4ccc(C#Cc5ccccc5)cc4)[C@@H]3C2)cc1	x	x	62	x	x	x	x
C[C@@H]1CN([C@H](C)CO)S(=O)(=O)c2ccc(Br)cc2O[C@H]1CN(C)S(=O)(=O)c1ccc(F)cc1	-8	-3	97*	113*	38	24	61*
COc1cccc(NC(=O)N(C)C[C@H]2Oc3cc(-c4ccccc4OC)ccc3S(=O)(=O)N([C@H](C)CO)C[C@@H]2C)c1	0	3	x	x	x	x	x
Cc1ccccc1NC(=O)CCc1nc(-c2ccccc2F)no1	0	x	x	x	x	x	x
CN(C)C(=O)c1ccc(-c2ccc([C@@H]3[C@@H](CO)N4CCCCN(C(=O)C5CCC5)C[C@@H]34)cc2)cc1	x	x	-1	x	x	x	x
C[C@@H]1CCCCO[C@H](CN(C)C(=O)CCC(F)(F)F)[C@H](C)CN([C@@H](C)CO)C(=O)c2cc(N(C)C)ccc2O1	-1	0	67	x	x	x	x
CCC(=O)N1CC[C@@H]2[C@H]1c1cc(-c3ccccc3)ccc1N(C)[C@H]2CO	x	2	36	x	x	x	x
CC(C)C#Cc1ccc2c(c1)O[C@H](CN(C)C(=O)c1cccc(F)c1)[C@H](C)CN([C@@H](C)CO)S2(=O)=O	2	0	118*	109*	92	28	78*
O=S(=O)(c1ccccc1)c1nc(-c2ccccc2)oc1NCC1CCCO1 (stereo not given)	0	x	x	x	x	x	x
C[C@H](CO)N1C[C@H](C)[C@@H](CN(C)C(=O)C2CC2)Oc2cc(C#CCN(C)C)ccc2S1(=O)=O	x	1	100*	107*	92	14	15
Cc1ccc(-c2ccc([C@H]3[C@H](CO)N4C(=O)CN(C(=O)c5cccnc5)C[C@@H]34)cc2)cc1	x	0	x	x	x	x	x
CN1C(=O)c2cc(NC(=O)C3CC3)ccc2OC[C@H]2O[C@@H](CC(=O)O)CC[C@@H]21	x	44*	x	x	x	x	x
CCC1(C)Cc2c(sc3nc(SCC(=O)Nc4ccc(Cl)cc4)nc(N)c23)CO1 (stereo not given)	0	x	x	x	x	x	x
Cc1ccccc1-c1ccc2c(c1)O[C@@H](CN(C)Cc1ccncc1)[C@@H](C)CN([C@@H](C)CO)S2(=O)=O	0	0	90	x	x	x	x
COCCOC(=O)N1C(=O)[C@@]2(c3cc(C#CCC(C(=O)OC)C(=O)OC)ccc31)[C@H](c1ccccc1OCCO)N1[C@H](c3ccccc3)[C@H](c3ccccc3)OC(=O)[C@H]1[C@@H]2C(N)=O	0	x	x	x	x	x	x
O=C(C[C@@H]1CC[C@@H]2[C@H](COC[C@@H](O)CN2C(=O)Nc2cccc(Cl)c2)O1)N1CCCCC1	x	-1	109*	39	21	-1	-21
O=C(NC[C@@H]1N[C@@H](CO)[C@H]1c1ccc(C2=CCCC2)cc1)c1ccccc1	x	-2	40	x	x	x	x
SMILES	IDH1 R132H inh	GASC1 inh	T cruzi growth-1	T cruzi growth-2	T cruzi growth-3	NIH3T3 tox	NIH3T3 tox 2
CC(C)CC#Cc1cnc2c(c1)C(=O)N([C@H](C)CO)C[C@@H](C)[C@@H](CN(C)Cc1cccc(F)c1)O2	-1	-1	u	104*	50	18	61*
N#Cc1ccc(-c2ccc3c(c2)[C@@H]2[C@@H](CCN2C(=O)c2ccccc2F)[C@@H](CO)N3)cc1	x	1	102*	103*	82	21	50*
COc1cccc(/C=C/c2cc(C(F)(F)F)[nH]c(=O)n2)c1OCC(=O)O	0	x	x	x	x	x	x
COc1cccc(NC(=O)N(C)C[C@@H]2Oc3ncc(C#Cc4ccccc4)cc3C(=O)N([C@H](C)CO)C[C@H]2C)c1	-3	x	121*	106*	111*	17	28*
N#C[C@@H]1[C@H](c2ccc(C#CCC3CCCC3)cc2)[C@H](CO)N1C(=O)CN1CCOCC1	x	-2	u	102*	107*	22	77*
C/C=C/c1ccc2c(c1)O[C@H](CN(C)Cc1ccc(F)cc1)[C@@H](C)CN([C@H](C)CO)S2(=O)=O	0	-1	104*	u	93	u	106*
C[C@H](O)C#Cc1ccc([C@H]2[C@@H](CO)N3CCCCN(C(=O)c4cccc(F)c4)C[C@@H]23)cc1	x	-1	104*	89	62	-14	24
COc1cccc(S(=O)(=O)N(C)C[C@H]2Oc3cc(C#CCN(C)C)ccc3S(=O)(=O)N([C@@H](C)CO)C[C@H]2C)c1	-2	3	57	x	x	x	x
O=C(NO)c1ccc(C(=O)N/N=C/c2cccs2)cc1	0	x	x	x	x	x	x
C[C@@H]1CN([C@@H](C)CO)C(=O)c2cc(NC(=O)c3ccncc3)ccc2O[C@H]1CN(C)C	1	0	30	x	x	x	x
C[C@H]1CN([C@@H](C)CO)C(=O)c2cc(C#CC3CCCCC3)cnc2O[C@H]1CN(C)S(=O)(=O)c1cccc(F)c1	-3	-2	x	x	x	x	x
CN1c2ccc(C#Cc3cccnc3)cc2[C@@H]2[C@@H](CCN2C(=O)C2CCCC2)[C@@H]1CO	x	6	x	x	x	x	x
CCOc1ccccc1NC(=O)C(C)Oc1ccc(OC)cc1 (stereo not given)	0	x	x	x	x	x	x
C[C@@H]1CN([C@@H](C)CO)S(=O)(=O)c2ccc(C3=CCCCC3)cc2O[C@H]1CN(C)C(=O)Cc1ccccc1	0	-3	u	105*	41	53*	52*
CCNC(=O)C[C@@H]1CC[C@@H]2[C@@H](COc3ccc(NC(=O)c4ccc5c(c4)OCO5)cc3C(=O)N2C)O1	x	-1	27	x	x	x	x
CC(C)NC[C@H]1[C@@H](c2ccc(-c3cccc(F)c3)cc2)[C@@H](CO)N1CC1CC1	x	0	109*	68	12	-1	105*
CS(=O)(=O)Nc1ccc2c(c1)[C@@H]1C[C@H](CC(=O)N3CCc4ccccc4C3)O[C@H](CO)[C@@H]1O2	0	2	x	x	x	x	x
